“And” between values parts separate entries of the source, which are not always exact repeats. Equal values may be shown once.
Tested on: Fibroblast
Experiment: Multiplex assay against human fibroblast
Format: toxicity, cell-based
How it was run: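 Phenotypes for tubulin, mitochondrial mass and membrane permeability are expressed as per cents of healthy-nucleus cells. Cells were stained live at seeding with Hoechst33342, BioTracker Green Microtubule Cytoskeleton Dye, MitoTracker Red and Annexin V Alexa Fluor 680, then imaged after compound addition on a CQ1 microscope at 37°C and 5% CO2. Machine-learning gating in CellPathfinder separated Hoechst high-intensity objects from normal cells, divided normal cells by nuclear state (healthy, pyknosed, fragmented) and divided pyknosed cells into mitotic or apoptotic.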

[1] = 12 h, 1 µM, compound concentration 1 uM
[2] = 12 h, 10 µM, compound concentration 10 uM
[3] = 24 h, 1 µM, compound concentration 1 uM
[4] = 24 h, 10 µM, compound concentration 10 uM
[5] = 48 h, 1 µM, compound concentration 1 uM
[6] = 48 h, 10 µM, compound concentration 10 uM

## COCCNc1cc(NC(=O)N2CCCc3cc(CN4CCOCC4=O)c(C=O)nc32)ncc1C#N
[1]
  Population Fragmented Nuclei (%): 9.19% and 4.72%
  Population Healthy Nuclei (%): 62.7% and 77.36%
  Population Hoechst High Intensity Objects (%): 0%
  Population Membrane Permeable-Phenotype (%): 4.31% and 4.27%
  Population Mitochondria Different-Phenotype (%): 4.31% and 6.71%
  Population Mitotic Cells (%): 92.31% and 76.32%
  Population Normal (%): 100%
  Population Pyknosed Nuclei (%): 28.11% and 17.92%
  Population Tubulin-Different-Phenotype (%): 12.07% and 18.29%
  Total Cell Count: 185 and 212
[2]
  Population Apoptotic (%): 11.11% and 16.67%
  Population Fragmented Nuclei (%): 13.02% and 4.35%
  Population Healthy Nuclei (%): 54.17% and 72.83%
  Population Hoechst High Intensity Objects (%): 0% and 0.54%
  Population Membrane Permeable-Phenotype (%): 9.62% and 8.21%
  Population Mitochondria Different-Phenotype (%): 20.19% and 13.43%
  Population Mitotic Cells (%): 88.89% and 83.33%
  Population Normal (%): 100% and 99.46%
  Population Pyknosed Nuclei (%): 32.81% and 22.83%
  Population Tubulin-Different-Phenotype (%): 43.27% and 48.51%
  Total Cell Count: 192 and 185
[3]
  Population Fragmented Nuclei (%): 7.46% and 3.69%
  Population Healthy Nuclei (%): 72.64% and 83.41%
  Population Hoechst High Intensity Objects (%): 0%
  Population Membrane Permeable-Phenotype (%): 4.79% and 2.76%
  Population Mitochondria Different-Phenotype (%): 2.05% and 5.52%
  Population Mitotic Cells (%): 95% and 78.57%
  Population Normal (%): 100%
  Population Pyknosed Nuclei (%): 19.9% and 12.9%
  Population Tubulin-Different-Phenotype (%): 10.27% and 12.15%
  Total Cell Count: 201 and 217
[4]
  Population Apoptotic (%): 26.32% and 30%
  Population Fragmented Nuclei (%): 10.14% and 8.42%
  Population Healthy Nuclei (%): 71.5% and 70.53%
  Population Hoechst High Intensity Objects (%): 0%
  Population Membrane Permeable-Phenotype (%): 12.84% and 7.46%
  Population Mitochondria Different-Phenotype (%): 15.54% and 15.67%
  Population Mitotic Cells (%): 73.68% and 70%
  Population Normal (%): 100%
  Population Pyknosed Nuclei (%): 18.36% and 21.05%
  Population Tubulin-Different-Phenotype (%): 43.24% and 50.75%
  Total Cell Count: 207 and 190
[5]
  Population Apoptotic (%): 15.38% and 26.32%
  Population Fragmented Nuclei (%): 7.73% and 4.91%
  Population Healthy Nuclei (%): 86.7% and 86.61%
  Population Hoechst High Intensity Objects (%): 0%
  Population Membrane Permeable-Phenotype (%): 1.49% and 2.58%
  Population Mitochondria Different-Phenotype (%): 7.92% and 1.03%
  Population Mitotic Cells (%): 84.62% and 73.68%
  Population Normal (%): 100%
  Population Pyknosed Nuclei (%): 5.58% and 8.48%
  Population Tubulin-Different-Phenotype (%): 5.45% and 12.89%
  Total Cell Count: 233 and 224
[6]
  Population Apoptotic (%): 25% and 38.46%
  Population Fragmented Nuclei (%): 13.64% and 8.2%
  Population Healthy Nuclei (%): 79.09% and 84.7%
  Population Hoechst High Intensity Objects (%): 0%
  Population Membrane Permeable-Phenotype (%): 4.02% and 7.74%
  Population Mitotic Cells (%): 75% and 61.54%
  Population Normal (%): 100%
  Population Pyknosed Nuclei (%): 7.27% and 7.1%
  Population Tubulin-Different-Phenotype (%): 24.71% and 43.87%
  Total Cell Count: 220 and 183

## CC(C)C[C@H](NC(=O)c1cc2ccccc2s1)C(=O)N1CCN(C(=O)[C@H](CO)NS(=O)(=O)c2ccc(Cl)cc2Cl)CC1
[1]
  Population Fragmented Nuclei (%): 14.47% and 9.24%
  Population Healthy Nuclei (%): 51.57% and 56.52%
  Population Hoechst High Intensity Objects (%): 0%
  Population Membrane Permeable-Phenotype (%): 7.32% and 5.77%
  Population Mitochondria Different-Phenotype (%): 17.07% and 18.27%
  Population Mitotic Cells (%): 88.89% and 55.56%
  Population Normal (%): 100%
  Population Pyknosed Nuclei (%): 33.96% and 34.24%
  Population Tubulin-Different-Phenotype (%): 35.37% and 45.19%
  Total Cell Count: 159 and 184
[2]
  Population Apoptotic (%): 10.29% and 22.73%
  Population Fragmented Nuclei (%): 17.22% and 7.1%
  Population Healthy Nuclei (%): 45% and 56.83%
  Population Hoechst High Intensity Objects (%): 0%
  Population Membrane Permeable-Phenotype (%): 19.75% and 36.54%
  Population Mitochondria Different-Phenotype (%): 58.02% and 50.96%
  Population Mitotic Cells (%): 89.71% and 77.27%
  Population Normal (%): 100%
  Population Pyknosed Nuclei (%): 37.78% and 36.07%
  Population Tubulin-Different-Phenotype (%): 81.48% and 96.15%
  Total Cell Count: 180 and 183
[3]
  Population Fragmented Nuclei (%): 15.79% and 9.14%
  Population Healthy Nuclei (%): 54.39% and 66.29%
  Population Hoechst High Intensity Objects (%): 0%
  Population Membrane Permeable-Phenotype (%): 9.68% and 7.76%
  Population Mitochondria Different-Phenotype (%): 10.75% and 17.24%
  Population Mitotic Cells (%): 96.08% and 48.84%
  Population Normal (%): 100%
  Population Pyknosed Nuclei (%): 29.82% and 24.57%
  Population Tubulin-Different-Phenotype (%): 45.16% and 50%
  Total Cell Count: 171 and 175
[4]
  Population Apoptotic (%): 22.58% and 46.67%
  Population Fragmented Nuclei (%): 11.67% and 8.33%
  Population Healthy Nuclei (%): 71.11% and 66.67%
  Population Hoechst High Intensity Objects (%): 0%
  Population Membrane Permeable-Phenotype (%): 19.53% and 8.33%
  Population Mitochondria Different-Phenotype (%): 49.22% and 55.83%
  Population Mitotic Cells (%): 77.42% and 53.33%
  Population Normal (%): 100%
  Population Pyknosed Nuclei (%): 17.22% and 25%
  Population Tubulin-Different-Phenotype (%): 89.84% and 96.67%
  Total Cell Count: 180
[5]
  Population Fragmented Nuclei (%): 10.05% and 9.68%
  Population Healthy Nuclei (%): 78.84% and 78.49%
  Population Hoechst High Intensity Objects (%): 0%
  Population Mitochondria Different-Phenotype (%): 12.75% and 8.22%
  Population Mitotic Cells (%): 85.71% and 50%
  Population Normal (%): 100%
  Population Pyknosed Nuclei (%): 11.11% and 11.83%
  Population Tubulin-Different-Phenotype (%): 33.56% and 65.07%
  Total Cell Count: 189 and 186
[6]
  Population Apoptotic (%): 38.89% and 56.52%
  Population Fragmented Nuclei (%): 11.45% and 11.37%
  Population Healthy Nuclei (%): 77.71% and 77.73%
  Population Hoechst High Intensity Objects (%): 0%
  Population Membrane Permeable-Phenotype (%): 6.2% and 8.54%
  Population Mitochondria Different-Phenotype (%): 39.53% and 48.78%
  Population Mitotic Cells (%): 61.11% and 43.48%
  Population Normal (%): 100%
  Population Pyknosed Nuclei (%): 10.84% and 10.9%
  Population Tubulin-Different-Phenotype (%): 82.17% and 96.34%
  Total Cell Count: 166 and 211
